# Experiments:
# Type in all cases: functional
# [1] = test system: Mycobacterium tuberculosis; experiment: Growth inhibition of Mycobacterium bovis BCG ATCC 35743 at active stage measured after 8 days by nitrate reductase dye based two fold dilution method; conditions: BCG str. ATCC 35743, 192 h
# Summary of the method: (§1)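 M. bovis BCG was grown in Dubos medium and assayed in Mycobacterium pheli minimal medium (pH 6.6), with compounds from DMSO stocks. Incubation lasted 8 days for active and 12 days for dormant cultures. Viability was read by nitrate reductase at 540 nm against cell-free blanks, with vehicle set as 100% growth. Primary screen was at 30, 10 and 3 µg/ml, in triplicate, mean ± SD. MIC was taken from dose-response curves.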
# [2] = test system: Mycobacterium tuberculosis; experiment: Growth inhibition of Mycobacterium bovis BCG ATCC 35743 at dormant stage at 3 ug/ml measured after 12 days by nitrate reductase dye based two fold dilution method relative to control; conditions: BCG str. ATCC 35743, 288 h, read-out: GI; summary of the method: as §1
# [3] = test system: Pseudomonas fluorescens; experiment: Growth inhibition of Pseudomonas fluorescens NCIM 2036 at 30 ug/ml measured after 8 hrs relative to control; conditions: NCIM 2036, 8 h, read-out: GI
# Summary of the method: (§2)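 Bacteria grown in LB at 37 °C and 180 rpm to OD 1. Compounds added to wells, then 0.1% inoculum of 1 OD culture (620 nm). Growth read as OD at 620 nm after 8 h for gram-negative and after 12 h for gram-positive strains.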
# [4] = test system: Pseudomonas fluorescens; experiment: Growth inhibition of Pseudomonas fluorescens NCIM 2036 at 10 ug/ml measured after 8 hrs relative to control; conditions: NCIM 2036, 8 h, read-out: GI; summary of the method: as §2
# [5] = Antifungal activity against Fusarium oxysporum NCIM 1332 by standard agar method
# Summary of the method: (§3)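 MICs determined by standard agar method; DMSO as solvent control.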
# [6] = test system: Staphylococcus aureus; experiment: Growth inhibition of Staphylococcus aureus NCIM 2010 at 30 ug/ml measured after 12 hrs relative to control; conditions: NCIM 2010, 12 h, read-out: GI; summary of the method: as §2
# [7] = test system: Pseudomonas fluorescens; experiment: Growth inhibition of Pseudomonas fluorescens NCIM 2036 at 3 ug/ml measured after 8 hrs relative to control; conditions: NCIM 2036, 8 h, read-out: GI; summary of the method: as §2
# [8] = Antifungal activity against Cryptococcus neoformans NCIM 576 by standard agar method; summary of the method: as §3
# [9] = test system: Bacillus subtilis; experiment: Growth inhibition of Bacillus subtilis NCIM 2079 at 30 ug/ml measured after 12 hrs relative to control; conditions: NCIM 2079, 12 h, read-out: GI; summary of the method: as §2
# [10] = test system: Escherichia coli; experiment: Antibacterial activity against Escherichia coli NCIM 2688 measured after 8 hrs; conditions: NCIM 2688, 8 h; summary of the method: as §2
# [11] = test system: Escherichia coli; experiment: Growth inhibition of Escherichia coli NCIM 2688 at 3 ug/ml measured after 8 hrs relative to control; conditions: NCIM 2688, 8 h, read-out: GI; summary of the method: as §2
# [12] = test system: Mycobacterium tuberculosis; experiment: Growth inhibition of Mycobacterium bovis BCG ATCC 35743 at dormant stage at 30 ug/ml measured after 12 days by nitrate reductase dye based two fold dilution method relative to control; conditions: BCG str. ATCC 35743, 288 h, read-out: GI; summary of the method: as §1
# [13] = test system: Bacillus subtilis; experiment: Growth inhibition of Bacillus subtilis NCIM 2079 at 3 ug/ml measured after 12 hrs relative to control; conditions: NCIM 2079, 12 h, read-out: GI; summary of the method: as §2
# [14] = test system: Aspergillus flavus; experiment: Antifungal activity against Aspergillus flavus NCIM 539 by standard agar method; summary of the method: as §3
# [15] = test system: Staphylococcus aureus; experiment: Antibacterial activity against of Staphylococcus aureus NCIM 2010 measured after 12 hrs; conditions: NCIM 2010, 12 h; summary of the method: as §2
# [16] = test system: Staphylococcus aureus; experiment: Growth inhibition of Staphylococcus aureus NCIM 2010 at 3 ug/ml measured after 12 hrs relative to control; conditions: NCIM 2010, 12 h, read-out: GI; summary of the method: as §2
# [17] = test system: Mycobacterium tuberculosis; experiment: Growth inhibition of Mycobacterium tuberculosis H37Ra ATCC 25177 at dormant stage measured after 12 days by XTT dye based two fold dilution method; conditions: H37Ra ATCC 25177, 288 h
# Summary of the method: (§4)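 MTB H37Ra was grown in Dubos medium, then exposed in Mycobacterium pheli minimal medium (pH 6.6) to compounds dissolved in DMSO. The assay ended on day 8 (active) or day 12 (dormant). Viable cells were measured by XTT reduction menadione assay at 470 nm, blank-corrected, relative to vehicle control. Triplicates were expressed as mean ± SD. MIC came from dose-response curves.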
# [18] = test system: Mycobacterium tuberculosis; experiment: Growth inhibition of Mycobacterium bovis BCG ATCC 35743 at dormant stage at 10 ug/ml measured after 12 days by nitrate reductase dye based two fold dilution method relative to control; conditions: BCG str. ATCC 35743, 288 h, read-out: GI; summary of the method: as §1
# [19] = test system: Bacillus subtilis; experiment: Antibacterial activity against Bacillus subtilis NCIM 2079 measured after 12 hrs; conditions: NCIM 2079, 12 h; summary of the method: as §2
# [20] = test system: Pseudomonas fluorescens; experiment: Antibacterial activity against Pseudomonas fluorescens NCIM 2036 measured after 8 hrs; conditions: NCIM 2036, 8 h; summary of the method: as §2
# [21] = test system: Escherichia coli; experiment: Growth inhibition of Escherichia coli NCIM 2688 at 10 ug/ml measured after 8 hrs relative to control; conditions: NCIM 2688, 8 h, read-out: GI; summary of the method: as §2
# [22] = test system: Bacillus subtilis; experiment: Growth inhibition of Bacillus subtilis NCIM 2079 at 10 ug/ml measured after 12 hrs relative to control; conditions: NCIM 2079, 12 h, read-out: GI; summary of the method: as §2
# [23] = test system: Candida albicans; experiment: Antifungal activity against Candida albicans NCIM 3471 by standard agar method; summary of the method: as §3
# [24] = test system: Aspergillus niger; experiment: Antifungal activity against Aspergillus niger NCIM 1196 by standard agar method; summary of the method: as §3
# [25] = test system: Escherichia coli; experiment: Growth inhibition of Escherichia coli NCIM 2688 at 30 ug/ml measured after 8 hrs relative to control; conditions: NCIM 2688, 8 h, read-out: GI; summary of the method: as §2
# [26] = test system: Mycobacterium tuberculosis; experiment: Growth inhibition of Mycobacterium bovis BCG ATCC 35743 at dormant stage measured after 12 days by nitrate reductase dye based two fold dilution method; conditions: BCG str. ATCC 35743, 288 h; summary of the method: as §1
# [27] = test system: Staphylococcus aureus; experiment: Growth inhibition of Staphylococcus aureus NCIM 2010 at 10 ug/ml measured after 12 hrs relative to control; conditions: NCIM 2010, 12 h, read-out: GI; summary of the method: as §2
# [28] = test system: Mycobacterium tuberculosis; experiment: Growth inhibition of Mycobacterium tuberculosis H37Ra ATCC 25177 at active stage measured after 8 days by XTT dye based two fold dilution method; conditions: H37Ra ATCC 25177, 192 h; summary of the method: as §4
compound,measurement,setting,value
O=C(O)CCN1C(=O)/C(=C/c2cc3cc(F)ccc3nc2Cl)SC1=S,IC50,[1],> 30 µg/mL
same,IC90,[1],> 30 µg/mL
same,inhibition of growth at 3 µg/mL,[2],18.2%
same,inhibition of growth at 30 µg/mL,[3],7.54%
same,inhibition of growth at 10 µg/mL,[4],-7.25%
same,MIC,[5],50 µg/mL
same,inhibition of growth at 30 µg/mL,[6],-23.8%
same,inhibition of growth at 3 µg/mL,[7],9.73%
same,MIC,[8],25 µg/mL
same,inhibition of growth at 30 µg/mL,[9],-9.07%
same,MIC,[10],> 30 µg/mL
same,inhibition of growth at 3 µg/mL,[11],15.7%
same,inhibition of growth at 30 µg/mL,[12],59.8%
same,inhibition of growth at 3 µg/mL,[13],-5.16%
same,MIC,[14],25 µg/mL
same,MIC,[15],> 30 µg/mL
same,inhibition of growth at 3 µg/mL,[16],5.15%
same,IC50,[17],> 30 µg/mL
same,IC90,[17],> 30 µg/mL
same,inhibition of growth at 10 µg/mL,[18],23.5%
same,MIC,[19],> 30 µg/mL
same,MIC,[20],> 30 µg/mL
same,inhibition of growth at 10 µg/mL,[21],21.4%
same,inhibition of growth at 10 µg/mL,[22],-4.74%
same,MIC,[23],50 µg/mL
same,MIC,[24],25 µg/mL
same,inhibition of growth at 30 µg/mL,[25],22.4%
same,IC50,[26],> 30 µg/mL
same,IC90,[26],> 30 µg/mL
same,inhibition of growth at 10 µg/mL,[27],-12.1%
same,IC50,[28],> 30 µg/mL
same,IC90,[28],> 30 µg/mL
Cc1ccc2cc(/C=C3\SC(=S)N(CC(=O)O)C3=O)c(Cl)nc2c1,IC50,[1],> 30 µg/mL
same,IC90,[1],> 30 µg/mL
same,inhibition of growth at 3 µg/mL,[2],22.7%
same,inhibition of growth at 30 µg/mL,[3],-8.32%
same,inhibition of growth at 10 µg/mL,[4],-10.7%
same,MIC,[5],125 µg/mL
same,inhibition of growth at 30 µg/mL,[6],-16%
same,inhibition of growth at 3 µg/mL,[7],-11.5%
same,MIC,[8],150 µg/mL
same,inhibition of growth at 30 µg/mL,[9],2.96%
same,MIC,[10],> 30 µg/mL
same,inhibition of growth at 3 µg/mL,[11],1.9%
same,inhibition of growth at 30 µg/mL,[12],11.4%
same,inhibition of growth at 3 µg/mL,[13],2.07%
same,MIC,[14],100 µg/mL
same,MIC,[15],> 30 µg/mL
same,inhibition of growth at 3 µg/mL,[16],-13.1%
same,IC50,[17],> 30 µg/mL
same,IC90,[17],> 30 µg/mL
same,inhibition of growth at 10 µg/mL,[18],22.4%
same,MIC,[19],> 30 µg/mL
same,MIC,[20],> 30 µg/mL
same,inhibition of growth at 10 µg/mL,[21],2.04%
same,inhibition of growth at 10 µg/mL,[22],-1.27%
same,MIC,[23],125 µg/mL
same,MIC,[24],75 µg/mL
same,inhibition of growth at 30 µg/mL,[25],-12.5%
same,IC50,[26],> 30 µg/mL
same,IC90,[26],> 30 µg/mL
same,inhibition of growth at 10 µg/mL,[27],-23.6%
same,IC50,[28],> 30 µg/mL
same,IC90,[28],> 30 µg/mL

# Reference: ChEMBL document CHEMBL3877264, “Quinolidene-rhodanine conjugates: Facile synthesis and biological evaluation” (Eur J Med Chem, 2017)
